From ChEMBL document CHEMBL4184148 (Bioorg Med Chem Lett, 2017)

Tests used:
[1] = target: Megakaryocyte-associated tyrosine-protein kinase (Homo sapiens) (UniProt P42679); assay: Binding affinity to wild-type human full length CTK (M43 to P508 residues) expressed in HEK293 cells at 1 uM by Kinomescan method relative to control; type: cell-based
Outline: (§1)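 Run as one kinome-wide competition binding panel with each compound at a single fixed concentration. Results were plotted as a kinome-wide selectivity map.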

[2] = target: Phosphatidylinositol 4,5-bisphosphate 3-kinase catalytic subunit beta isoform (Homo sapiens) (UniProt P42338); assay: Binding affinity to wild-type human partial length PIK3CB (P118 to S1070 residues) expressed in HEK293 cells at 1 uM by Kinomescan method relative to control; type: cell-based
[3] = target: Mitogen-activated protein kinase kinase kinase kinase 5 (Homo sapiens) (UniProt Q9Y4K4); assay: Binding affinity to wild-type human partial length MAP4K5 (M1 to P297 residues) expressed in Escherichia coli BL21 at 1 uM by Kinomescan method relative to control
[4] = target: NT-3 growth factor receptor (Homo sapiens) (UniProt Q16288); assay: Binding affinity to wild-type human partial length TRKC (Q531 to G825 residues) expressed in HEK293 cells at 1 uM by Kinomescan method relative to control; type: cell-based
Chain of NT-3 growth factor receptor (Homo sapiens) (Q16288 32-839 limits assumed): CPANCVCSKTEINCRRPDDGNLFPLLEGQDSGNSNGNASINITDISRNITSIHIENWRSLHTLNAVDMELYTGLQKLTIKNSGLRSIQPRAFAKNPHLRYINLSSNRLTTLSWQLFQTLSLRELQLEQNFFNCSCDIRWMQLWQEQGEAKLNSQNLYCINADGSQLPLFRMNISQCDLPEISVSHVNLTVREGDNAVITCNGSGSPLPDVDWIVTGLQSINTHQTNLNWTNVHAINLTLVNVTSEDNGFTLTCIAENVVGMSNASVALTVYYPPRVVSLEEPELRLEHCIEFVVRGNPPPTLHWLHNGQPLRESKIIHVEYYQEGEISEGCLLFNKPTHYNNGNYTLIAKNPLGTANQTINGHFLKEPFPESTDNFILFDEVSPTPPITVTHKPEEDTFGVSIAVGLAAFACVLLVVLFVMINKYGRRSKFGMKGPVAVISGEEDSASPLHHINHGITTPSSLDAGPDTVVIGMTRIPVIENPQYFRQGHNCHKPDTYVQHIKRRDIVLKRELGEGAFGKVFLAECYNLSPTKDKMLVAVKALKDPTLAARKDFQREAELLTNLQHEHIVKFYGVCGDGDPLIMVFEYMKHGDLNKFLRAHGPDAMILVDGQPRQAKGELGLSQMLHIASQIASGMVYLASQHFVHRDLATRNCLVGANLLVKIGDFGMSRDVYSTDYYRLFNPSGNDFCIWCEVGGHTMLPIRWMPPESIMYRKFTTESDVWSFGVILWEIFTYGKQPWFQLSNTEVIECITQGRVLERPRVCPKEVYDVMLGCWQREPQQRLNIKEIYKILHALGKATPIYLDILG

[5] = target: Mitogen-activated protein kinase kinase kinase 5 (Homo sapiens) (UniProt Q99683); assay: Binding affinity to wild-type human partial length ASK1 (E648 to S964 residues) expressed in Escherichia coli BL21 at 1 uM by Kinomescan method relative to control
Outline: (§2)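 Kinome-wide competition binding panel run by an outside provider, with each compound tested at a single concentration. Activity is read against the kinase panel.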

[6] = test system: HEK293; assay: Binding affinity to wild-type Mycobacterium tuberculosis partial length PKNB (M1 to G279 residues) expressed in HEK293 cells at 1 uM by Kinomescan method relative to control; type: cell-based
[7] = target: Angiopoietin-1 receptor (Homo sapiens) (UniProt Q02763); assay: Binding affinity to wild-type human partial length TIE2 (N804 to T1112 residues) expressed in Escherichia coli BL21 at 1 uM by Kinomescan method relative to control
[8] = target: Serine/threonine-protein kinase D3 (Homo sapiens) (UniProt O94806); assay: Binding affinity to wild-type human partial length PRKD3 (S543 to E863 residues) expressed in Escherichia coli BL21 at 1 uM by Kinomescan method relative to control
[9] = target: MAP kinase-activated protein kinase 5 (Homo sapiens) (UniProt Q8IW41); assay: Binding affinity to wild-type human partial length MAPKAPK5 (M1 to D322 residues) expressed in HEK293 cells at 1 uM by Kinomescan method relative to control; type: cell-based
[10] = test system: Tyrosine-protein kinase ABL1 (Homo sapiens), P00519 [F317L]; assay: Binding affinity to human phosphorylated ABL1 F317L mutant (S229 to K512 residues) expressed in HEK293 cells at 1 uM by Kinomescan method relative to control; type: cell-based
[11] = target: Ribosomal protein S6 kinase alpha-5 (Homo sapiens) (UniProt O75582); assay: Binding affinity to wild-type human partial length N-terminal RPS6KA5 kinase domain 1 expressed in Escherichia coli BL21 at 1 uM by Kinomescan method relative to control
[12] = target: Phosphatidylinositol 5-phosphate 4-kinase type-2 gamma (Homo sapiens) (UniProt Q8TBX8); assay: Binding affinity to wild-type human partial length PIP5K2C (M1 to A421 residues) expressed in HEK293 cells at 1 uM by Kinomescan method relative to control; type: cell-based
[13] = target: Tyrosine-protein kinase receptor TYRO3 (Homo sapiens) (UniProt Q06418); assay: Binding affinity to wild-type human partial length TYRO3 (S497 to T814 residues) expressed in Escherichia coli BL21 at 1 uM by Kinomescan method relative to control
Chain of Tyrosine-protein kinase receptor TYRO3 (Homo sapiens) (Q06418 whole entry, the tested form may be a part): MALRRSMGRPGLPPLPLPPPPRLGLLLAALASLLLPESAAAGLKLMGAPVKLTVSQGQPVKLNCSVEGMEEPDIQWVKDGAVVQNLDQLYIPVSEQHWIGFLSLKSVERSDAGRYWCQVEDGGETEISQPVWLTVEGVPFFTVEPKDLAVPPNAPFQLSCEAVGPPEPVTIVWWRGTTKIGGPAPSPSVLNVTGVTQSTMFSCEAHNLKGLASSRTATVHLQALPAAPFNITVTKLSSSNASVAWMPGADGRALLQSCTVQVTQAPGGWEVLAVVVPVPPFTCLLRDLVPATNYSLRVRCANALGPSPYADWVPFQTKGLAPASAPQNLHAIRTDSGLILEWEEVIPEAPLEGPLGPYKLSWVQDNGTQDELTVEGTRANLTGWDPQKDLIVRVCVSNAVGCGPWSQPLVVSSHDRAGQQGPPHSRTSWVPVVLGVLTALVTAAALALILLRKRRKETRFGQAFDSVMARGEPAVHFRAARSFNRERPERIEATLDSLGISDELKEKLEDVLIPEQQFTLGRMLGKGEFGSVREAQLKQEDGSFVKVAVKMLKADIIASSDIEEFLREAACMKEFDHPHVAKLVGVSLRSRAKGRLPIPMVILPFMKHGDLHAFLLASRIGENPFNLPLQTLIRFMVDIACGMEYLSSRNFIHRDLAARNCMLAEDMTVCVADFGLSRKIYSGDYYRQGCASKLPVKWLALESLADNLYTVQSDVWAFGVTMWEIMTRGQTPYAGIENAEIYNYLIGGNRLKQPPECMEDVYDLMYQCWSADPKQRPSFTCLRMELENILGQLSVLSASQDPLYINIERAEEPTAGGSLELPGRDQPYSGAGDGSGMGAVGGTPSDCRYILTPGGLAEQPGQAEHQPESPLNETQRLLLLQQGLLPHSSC

[14] = target: Platelet-derived growth factor receptor alpha (Homo sapiens) (UniProt P16234); assay: Binding affinity to wild-type human partial length PDGFRA (V575 to D1002 residues) expressed in HEK293 cells at 1 uM by Kinomescan method relative to control; type: cell-based
[15] = test system: Phosphatidylinositol 4,5-bisphosphate 3-kinase catalytic subunit alpha isoform (Homo sapiens), P42336 [H1047L]; assay: Binding affinity to human partial length PIK3CA H1047L mutant (R108 to N1068 residues) expressed in HEK293 cells at 1 uM by Kinomescan method relative to control; type: cell-based
Chain of Phosphatidylinositol 4,5-bisphosphate 3-kinase catalytic subunit alpha isoform (Homo sapiens), P42336 [H1047L] (P42336 whole entry H1047L, the tested form may be a part, canonical isoform): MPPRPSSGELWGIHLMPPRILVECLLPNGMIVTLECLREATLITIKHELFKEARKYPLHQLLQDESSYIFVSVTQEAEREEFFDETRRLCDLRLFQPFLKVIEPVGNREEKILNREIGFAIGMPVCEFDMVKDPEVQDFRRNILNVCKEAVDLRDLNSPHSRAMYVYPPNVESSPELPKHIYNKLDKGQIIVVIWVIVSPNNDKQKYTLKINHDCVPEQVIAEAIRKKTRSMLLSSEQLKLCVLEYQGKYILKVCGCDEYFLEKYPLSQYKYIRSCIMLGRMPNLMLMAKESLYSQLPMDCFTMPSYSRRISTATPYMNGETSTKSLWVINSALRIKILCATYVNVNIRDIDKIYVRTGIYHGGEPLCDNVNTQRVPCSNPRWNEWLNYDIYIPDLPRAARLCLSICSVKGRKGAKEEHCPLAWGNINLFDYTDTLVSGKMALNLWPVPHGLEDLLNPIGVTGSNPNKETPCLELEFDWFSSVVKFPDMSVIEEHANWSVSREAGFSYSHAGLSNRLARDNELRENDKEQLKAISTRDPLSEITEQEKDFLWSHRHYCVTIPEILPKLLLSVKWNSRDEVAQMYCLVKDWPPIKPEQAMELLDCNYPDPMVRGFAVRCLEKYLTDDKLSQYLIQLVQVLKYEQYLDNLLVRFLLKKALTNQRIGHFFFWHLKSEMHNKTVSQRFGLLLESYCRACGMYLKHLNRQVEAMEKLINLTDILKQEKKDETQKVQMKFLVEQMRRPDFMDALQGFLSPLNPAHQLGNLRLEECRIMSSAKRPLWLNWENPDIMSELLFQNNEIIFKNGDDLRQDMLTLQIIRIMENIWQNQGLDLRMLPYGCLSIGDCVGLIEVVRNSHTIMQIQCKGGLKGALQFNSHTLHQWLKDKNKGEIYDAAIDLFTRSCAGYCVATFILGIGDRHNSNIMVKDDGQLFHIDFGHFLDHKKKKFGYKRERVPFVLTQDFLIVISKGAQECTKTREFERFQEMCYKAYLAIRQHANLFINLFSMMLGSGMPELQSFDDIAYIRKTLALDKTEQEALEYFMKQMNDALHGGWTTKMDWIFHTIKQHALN

[16] = target: Casein kinase I isoform gamma-3 (Homo sapiens) (UniProt Q9Y6M4); assay: Binding affinity to wild-type human full length CSNK1G3 (M1 to K447 residues) expressed in Escherichia coli BL21 at 1 uM by Kinomescan method relative to control; outline: as §1
Chain of Casein kinase I isoform gamma-3 (Homo sapiens) (Q9Y6M4 whole entry, looked up, the tested form may be a part, canonical isoform): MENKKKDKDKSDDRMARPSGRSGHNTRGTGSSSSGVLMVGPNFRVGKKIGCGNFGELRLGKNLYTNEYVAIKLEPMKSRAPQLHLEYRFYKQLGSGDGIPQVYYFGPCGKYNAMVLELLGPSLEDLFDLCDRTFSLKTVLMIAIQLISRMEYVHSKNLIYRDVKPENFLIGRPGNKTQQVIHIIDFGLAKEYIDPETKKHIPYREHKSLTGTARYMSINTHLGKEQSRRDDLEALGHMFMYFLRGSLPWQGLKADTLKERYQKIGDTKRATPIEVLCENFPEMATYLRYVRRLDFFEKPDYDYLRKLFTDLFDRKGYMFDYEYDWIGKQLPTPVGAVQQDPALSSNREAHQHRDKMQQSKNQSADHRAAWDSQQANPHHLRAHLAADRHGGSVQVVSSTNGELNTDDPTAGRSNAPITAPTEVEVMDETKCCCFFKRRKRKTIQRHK

[17] = target: Protein kinase C eta type (Homo sapiens) (UniProt P24723); assay: Binding affinity to wild-type human partial length PRKCH (S324 to P683 residues) expressed in Escherichia coli BL21 at 1 uM by Kinomescan method relative to control
Chain of Protein kinase C eta type (Homo sapiens) (P24723 whole entry, the tested form may be a part): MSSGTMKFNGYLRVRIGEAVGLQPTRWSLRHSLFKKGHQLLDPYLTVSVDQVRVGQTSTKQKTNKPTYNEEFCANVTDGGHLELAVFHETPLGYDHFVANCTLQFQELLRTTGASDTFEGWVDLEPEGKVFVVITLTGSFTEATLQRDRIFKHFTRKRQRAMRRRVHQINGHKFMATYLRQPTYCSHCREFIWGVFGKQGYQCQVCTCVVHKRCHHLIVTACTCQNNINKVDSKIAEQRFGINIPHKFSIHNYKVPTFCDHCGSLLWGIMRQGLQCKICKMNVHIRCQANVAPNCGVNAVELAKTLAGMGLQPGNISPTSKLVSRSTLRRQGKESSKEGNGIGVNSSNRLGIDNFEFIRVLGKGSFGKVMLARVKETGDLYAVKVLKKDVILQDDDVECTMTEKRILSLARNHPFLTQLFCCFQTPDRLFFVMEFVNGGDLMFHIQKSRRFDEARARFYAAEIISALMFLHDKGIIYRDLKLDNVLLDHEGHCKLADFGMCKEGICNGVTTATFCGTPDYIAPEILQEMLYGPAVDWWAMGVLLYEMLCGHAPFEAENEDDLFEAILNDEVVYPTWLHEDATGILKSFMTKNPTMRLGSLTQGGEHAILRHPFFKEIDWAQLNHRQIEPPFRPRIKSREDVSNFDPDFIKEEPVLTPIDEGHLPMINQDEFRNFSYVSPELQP

[18] = target: Serine/threonine-protein kinase haspin (Homo sapiens) (UniProt Q8TF76); assay: Binding affinity to wild-type human partial length HASPIN (I452 to K798 residues) expressed in HEK293 cells at 1 uM by Kinomescan method relative to control; type: cell-based
[19] = target: Receptor-type tyrosine-protein kinase FLT3 (Homo sapiens) (UniProt P36888); assay: Binding affinity to wild-type human partial length autoinhibited FLT3 (H564 to Y969 residues) expressed in HEK293 cells at 1 uM by Kinomescan method relative to control; type: cell-based; design: scale not given: the % may be the effect or the level left
[20] = target: Interferon-induced, double-stranded RNA-activated protein kinase (Homo sapiens) (UniProt P19525); assay: Binding affinity to wild-type human partial length PRKR (F247 to C551 residues) expressed in Escherichia coli BL21 at 1 uM by Kinomescan method relative to control
[21] = target: Mast/stem cell growth factor receptor Kit (Homo sapiens) (UniProt P10721); assay: Binding affinity to wild-type human partial length autoinhibited KIT (Y545 to D952 residues) expressed in HEK293 cells at 1 uM by Kinomescan method relative to control; type: cell-based; design: scale not given: the % may be the effect or the level left
[22] = target: Glycogen synthase kinase-3 beta (Homo sapiens) (UniProt P49841); assay: Binding affinity to wild-type human full length GSK3B (M1 to T433 residues) expressed in HEK293 cells at 1 uM by Kinomescan method relative to control; type: cell-based; outline: as §1
Chain of Glycogen synthase kinase-3 beta (Homo sapiens) (P49841 whole entry, looked up, the tested form may be a part): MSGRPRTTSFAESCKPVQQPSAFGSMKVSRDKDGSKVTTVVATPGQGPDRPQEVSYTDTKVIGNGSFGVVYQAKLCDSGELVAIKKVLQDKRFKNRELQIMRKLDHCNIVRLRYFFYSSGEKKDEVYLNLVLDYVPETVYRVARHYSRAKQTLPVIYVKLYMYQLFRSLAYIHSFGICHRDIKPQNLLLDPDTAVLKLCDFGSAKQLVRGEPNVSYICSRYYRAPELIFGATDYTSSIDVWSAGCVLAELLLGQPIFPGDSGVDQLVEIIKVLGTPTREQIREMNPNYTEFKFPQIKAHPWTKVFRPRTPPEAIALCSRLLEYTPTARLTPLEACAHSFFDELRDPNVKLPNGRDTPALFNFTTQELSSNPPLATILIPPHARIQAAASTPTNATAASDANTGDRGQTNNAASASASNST

[23] = target: Myosin light chain kinase, smooth muscle (Homo sapiens) (UniProt Q15746); assay: Binding affinity to wild-type human full length MYLK (M854 to E1845 residues) expressed in HEK293 cells at 1 uM by Kinomescan method relative to control; type: cell-based; outline: as §1
[24] = target: Serine/threonine-protein kinase OSR1 (Homo sapiens) (UniProt O95747); assay: Binding affinity to wild-type human full length OSR1 (M1 to S527 residues) expressed in HEK293 cells at 1 uM by Kinomescan method relative to control; type: cell-based; outline: as §2
[25] = target: Mitogen-activated protein kinase kinase kinase kinase 2 (Homo sapiens) (UniProt Q12851); assay: Binding affinity to wild-type human partial length MAP4K2 (M1 to G318 residues) expressed in HEK293 cells at 1 uM by Kinomescan method relative to control; type: cell-based

Chain of Megakaryocyte-associated tyrosine-protein kinase (Homo sapiens) (P42679 whole entry, the tested form may be a part): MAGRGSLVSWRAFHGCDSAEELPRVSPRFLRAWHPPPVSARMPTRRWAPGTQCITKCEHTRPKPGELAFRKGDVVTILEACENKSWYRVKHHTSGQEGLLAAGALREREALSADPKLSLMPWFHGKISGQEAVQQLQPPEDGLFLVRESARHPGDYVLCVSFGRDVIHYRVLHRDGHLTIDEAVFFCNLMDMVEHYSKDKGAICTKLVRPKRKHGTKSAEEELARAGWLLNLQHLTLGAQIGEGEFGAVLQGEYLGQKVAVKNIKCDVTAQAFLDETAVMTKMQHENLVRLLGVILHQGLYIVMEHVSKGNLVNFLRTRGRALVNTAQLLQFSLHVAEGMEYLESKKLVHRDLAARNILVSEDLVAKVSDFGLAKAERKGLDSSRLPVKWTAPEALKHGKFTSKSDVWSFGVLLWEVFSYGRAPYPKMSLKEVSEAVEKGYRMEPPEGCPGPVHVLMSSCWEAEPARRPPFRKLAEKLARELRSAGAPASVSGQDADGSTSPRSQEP

Row | SMILES | Activity [1] | Activity [2] | Activity [3] | Activity [4] | Activity [5] | Activity [6] | Activity [7] | Activity [8] | Activity [9] | Activity [10] | Activity [11] | Activity [12] | Activity [13] | Activity [14] | Activity [15] | Activity [16] | Activity [17] | Activity [18] | Activity [19] | Activity [20] | other results
1 | CCC(=O)Nc1ccc(C(=O)Nc2ccc(Nc3ncc4c(n3)N(C)c3ccc(C)cc3C(=O)N4C)cc2)cc1 | 95% | 50% | 100% | 89% | 99% | 68% | 54% | 81% | 55% | 100% | 100% | 100% | 91% | 63% | 70% | 97% | 100% | 100% | 85% | 100% | Activity [21]: 90%; Activity [22]: 82%; Activity [23]: 78%; Activity [24]: 90%; Activity [25]: 97%
2 | C=CC(=O)Nc1ccc(C(=O)Nc2ccc(Nc3ncc4c(n3)N(C)c3ccc(C)cc3C(=O)N4C)cc2)cc1 | 100% | 100% | 100% | 100% | 100% | 94% | 88% | 90% | 99% | 92% | 100% | 56% | 92% | 91% | 63% | 100% | 100% | 100% | 84% | 90% | Activity [21]: 96%; Activity [22]: 92%; Activity [23]: 89%; Activity [24]: 99%; Activity [25]: 92%
